In ChEMBL document CHEMBL1146744, “Efficient synthesis and structure-activity relationship of honokiol, a neurotrophic biphenyl-type neolignan” (2004):

Assays:
[1] = test system: Rattus norvegicus; assay: Neurite length after administration (0.1 uM) in rat cortical neurons; type: functional
Procedure, shortened: (§1)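 E18 Sprague-Dawley rat fetal cortical neurons were plated at 5000 cells/cm² on poly-L-lysine in DMEM with 10% FBS and penicillin/streptomycin for 24 h. They were then switched to serum-free Neurobasal with 2% B27 containing the sample, with 0.5% ethanol as vehicle control. Cells were fixed in PFA and stained with anti-MAP2 (1:1000, overnight, 4 °C) and peroxidase/DAB. Primary process length was averaged over 100 random neurons.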

[2] = test system: Rattus norvegicus; assay: Neurite length after administration (1 uM) in rat cortical neurons; type: functional; procedure, shortened: as §1

| SMILES | Activity [1] [µm] | Activity [2] [µm] |
| --- | --- | --- |
| C=CCc1ccc(O)c(-c2ccc(O)c(CC=C)c2)c1 [HONOKIOL] | 139 | 142 |
| C=CCc1ccc(O)c(-c2ccc(O)c(CCC)c2)c1 | 128 | 150 |
| C=CCc1cc(-c2cc(CCC)ccc2O)ccc1O | 103 | 120 |
| C=CCc1ccc(OC)c(-c2ccc(OC)c(CC=C)c2)c1 | 112 | 111 |
| CCCc1ccc(O)c(-c2ccc(O)c(CCC)c2)c1 | 101 | 102 |
| C=CCc1ccc(O)c(-c2ccc(OC)c(CC=C)c2)c1 [METHYLHONOKIOL] | 113 | 114 |
| C=CCc1ccc(OC)c(-c2ccc(O)c(CC=C)c2)c1 | 133 | 123 |
